From paper PMC9051311 (RSC Advances, 2020)
No end group written: not given here.

Columns and labels:
[1] = biological target: T1, ACE (E.C. 3.4.15.1) from the lungs of rabbits (Oryctolagus cuniculus, UniProt P12822); assay: ACE inhibitory; format: biochemical, rabbit
T1 sequence (P12822 34-1310): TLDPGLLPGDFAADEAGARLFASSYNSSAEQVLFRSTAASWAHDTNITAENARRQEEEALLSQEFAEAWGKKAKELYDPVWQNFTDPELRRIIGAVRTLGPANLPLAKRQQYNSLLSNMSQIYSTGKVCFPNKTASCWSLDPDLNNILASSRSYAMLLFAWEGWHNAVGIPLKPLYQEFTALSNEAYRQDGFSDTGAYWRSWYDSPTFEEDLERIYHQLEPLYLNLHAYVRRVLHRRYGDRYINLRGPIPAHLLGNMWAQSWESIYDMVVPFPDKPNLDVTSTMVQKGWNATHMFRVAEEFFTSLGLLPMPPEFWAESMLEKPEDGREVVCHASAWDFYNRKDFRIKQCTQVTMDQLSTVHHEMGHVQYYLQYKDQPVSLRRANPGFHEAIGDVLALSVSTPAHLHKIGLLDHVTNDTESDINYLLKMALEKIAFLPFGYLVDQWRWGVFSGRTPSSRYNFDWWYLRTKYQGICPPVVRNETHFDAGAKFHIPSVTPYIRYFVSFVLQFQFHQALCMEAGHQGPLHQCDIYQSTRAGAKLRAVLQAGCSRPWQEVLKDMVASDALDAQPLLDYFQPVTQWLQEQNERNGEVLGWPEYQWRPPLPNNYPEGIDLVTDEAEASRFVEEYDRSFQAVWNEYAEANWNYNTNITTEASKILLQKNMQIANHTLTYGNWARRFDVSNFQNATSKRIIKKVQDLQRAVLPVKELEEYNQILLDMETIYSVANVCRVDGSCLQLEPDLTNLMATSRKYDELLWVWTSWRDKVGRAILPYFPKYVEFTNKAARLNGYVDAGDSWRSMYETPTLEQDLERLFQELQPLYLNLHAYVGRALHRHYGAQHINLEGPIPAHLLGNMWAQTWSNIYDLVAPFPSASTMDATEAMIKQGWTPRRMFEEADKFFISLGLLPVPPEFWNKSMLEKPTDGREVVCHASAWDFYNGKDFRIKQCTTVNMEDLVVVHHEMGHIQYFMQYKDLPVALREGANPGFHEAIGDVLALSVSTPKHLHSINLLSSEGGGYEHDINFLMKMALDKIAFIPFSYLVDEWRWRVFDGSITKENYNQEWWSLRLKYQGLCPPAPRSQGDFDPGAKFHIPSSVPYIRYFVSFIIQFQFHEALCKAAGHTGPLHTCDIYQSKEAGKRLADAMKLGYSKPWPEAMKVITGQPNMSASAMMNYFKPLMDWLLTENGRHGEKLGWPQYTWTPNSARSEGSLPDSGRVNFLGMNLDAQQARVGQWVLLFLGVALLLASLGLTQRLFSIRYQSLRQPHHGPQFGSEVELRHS
In short: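 Rabbit-lung ACE (solution at 25 mU mL−1) pre-incubated with sample for 10 min at 37 °C, then 30 min at 37 °C with HHL (10 mM solution in PBS). Stopped with 1 M HCl. Hippuric acid extracted into ethyl acetate, dried under vacuum, redissolved in water and read at A250 against a hippuric acid standard curve. Captopril positive control. % inhibition corrected for blanks; IC50 by non-linear regression; triplicate.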

[2] = Observed solubility of the peptide in water; format: physicochemical

IC50 [1]	solubility [2]	Sequence
2.15 ± 0.016 µM		ETSGMKPTEL [ETSGMKPTEL, Glu–Thr–Ser–Gly–Met–Lys–Pro–Thr–Glu–Leu]
3.88 ± 0.004 µM	≥ 5000 µg/mL	ISSMGILVCL [ISSMGILVCL, Ile–Ser–Ser–Met–Gly–Ile–Leu–Val–Cys–Leu]
